Assay results reported in ChEMBL document CHEMBL1142189 (Antimicrob Agents Chemother, 2007).
Converted amounts (≈) assume the structure as drawn.

Columns and labels:
Type in all cases: functional, organism-based
[1] = test system: Plasmodium falciparum; assay: Inhibition of Plasmodium falciparum in HRP2 ELISA
How it was run: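 Fresh P. falciparum clinical isolates from untreated patients with confirmed monoinfection, unfrozen, unwashed, not precultured, no serum added; 1.5% hematocrit in complete RPMI 1640 with 0.5% Albumax and 25 mg/liter gentamicin, tested in duplicate. Twofold serial dilutions, seven concentrations plus drug-free control, on predried plates; 72 h at 37.5°C under 5% CO2/5% O2/90% N2. Plates freeze-thawed twice, HRP2 sandwich ELISA at 450 nm; IC50 by nonlinear regression.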

[2] = test system: Plasmodium falciparum; assay: Inhibition of Plasmodium falciparum AZ10011003 isolate in HRP2 ELISA
How it was run: (§1)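 Fresh pre-treatment clinical P. falciparum isolates, unfrozen, unwashed and not precultured, in duplicate at 1.5% hematocrit in RPMI 1640 with 0.5% Albumax and 25 mg/liter gentamicin. Plates carried predried twofold dilutions, single or in an 8x8 checkerboard. Incubation was 72 h at 37.5°C in 5% CO2/5% O2/90% N2, then two freeze-thaws. HRP2 sandwich ELISA read at 450 nm; IC50 from nonlinear regression.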

[3] = test system: Plasmodium falciparum; assay: Inhibition of Plasmodium falciparum AZ10011008 isolate in HRP2 ELISA; how it was run: as §1
[4] = test system: Plasmodium falciparum; assay: Inhibition of Plasmodium falciparum AZ10011022 isolate in HRP2 ELISA; how it was run: as §1
[5] = test system: Plasmodium falciparum; assay: Inhibition of Plasmodium falciparum AZ10011017 isolate in HRP2 ELISA

SMILES | IC50 [1] | IC90 [1] | IC99 [1] | IC50 [2] | IC50 [3] | IC50 [4] | IC50 [5]
C=C[C@H]1CN2CC[C@H]1C[C@H]2[C@H](O)c1ccnc2ccc(OC)cc12 [QUININE] | 0.0644 µg/mL (≈ 0.198 µM) | 0.173 µg/mL (≈ 0.533 µM) | 0.251 µg/mL | 0.123 µg/mL (≈ 0.38 µM) | 0.0828 µg/mL (≈ 0.255 µM) | 0.116 µg/mL (≈ 0.359 µM) | 
OC(c1cc(C(F)(F)F)nc2c(C(F)(F)F)cccc12)C1CCCCN1 (centres undefined) [MEFLOQUINE] |  | 0.031 µg/mL (≈ 0.0819 µM) | 0.0467 µg/mL |  |  |  | 
CC[C@H]1OC(=O)[C@H](C)[C@@H](O[C@H]2C[C@@](C)(OC)[C@@H](O)[C@H](C)O2)[C@H](C)[C@@H](O[C@@H]2O[C@H](C)C[C@H](N(C)C)[C@H]2O)[C@](C)(O)C[C@@H](C)CN(C)[C@H](C)[C@@H](O)[C@]1(C)O [AZITHROMYCIN] | 2.57 µg/mL (≈ 3.43 µM) | 13.3 µg/mL (≈ 17.8 µM) | 23.9 µg/mL | 2.44 µg/mL (≈ 3.26 µM) | 5.34 µg/mL (≈ 7.13 µM) | 2.19 µg/mL (≈ 2.92 µM) | 1.98 µg/mL (≈ 2.64 µM)
C[C@H]1[C@@H](O)O[C@@H]2O[C@@]3(C)CC[C@H]4[C@H](C)CC[C@@H]1[C@@]24OO3 [ARTENIMOL] | 0.00053 µg/mL (≈ 0.00186 µM) | 0.00143 µg/mL (≈ 0.00503 µM) | 0.00228 µg/mL | 0.00024 µg/mL (≈ 0.000844 µM) | 0.00091 µg/mL (≈ 0.0032 µM) | 0.00038 µg/mL (≈ 0.00134 µM) | 0.00027 µg/mL (≈ 0.00095 µM)
CCN(CC)CCCC(C)Nc1ccnc2cc(Cl)ccc12 (centres undefined) [CHLOROQUINE] |  | 0.13 µg/mL (≈ 0.405 µM) | 0.172 µg/mL |  |  |  | 
